In ChEMBL document CHEMBL3616442, “Unconventional Knoevenagel-type indoles: Synthesis and cell-based studies for the identification of pro-apoptotic agents” (Eur J Med Chem, 2015):

Experiments:
MT4 = test: Antiproliferative activity against human MT4 cells after 96 hrs by MTT assay; assay type: functional, cell-based; conditions: MT4, 96 h
Outline: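 Exponentially growing MT-4 cells (CD4+ human T-cells carrying integrated HTLV-1 genome), seeded at 1×10^5 cells/mL in RPMI-1640 with 10% FCS and antibiotics. Serial dilutions of compound (DMSO stock 100 mM, diluted in medium), 37 °C, 5% CO₂, 96 h. Viability read by MTT. 50% inhibition versus untreated controls by linear regression. Mean ± SD of three independent determinations.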

CCRF-CEM = test: Cytotoxicity against human CCRF-CEM cells after 96 hrs by MTT assay; assay type: functional, cell-based
Outline: (§1)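 ATCC cell lines, mycoplasma-free by Hoechst staining. Haematological lines in RPMI-1640, solid-tumour and normal fibroblast lines in their own media, all with 10% FCS and antibiotics, at 37 °C in 5% CO₂. Compounds added as serial dilutions from a 100 mM DMSO stock diluted in medium. Viability by MTT after 96 h at 37 °C. Mean ± SD of three independent determinations.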

WIL2-NS = test: Cytotoxicity against human WIL2-NS cells after 96 hrs by MTT assay; assay type: functional, cell-based; outline: as §1
CCRF-SB = test: Cytotoxicity against human CCRF-SB cells after 96 hrs by MTT assay; assay type: functional, cell-based; outline: as §1
MRC5 = test: Cytotoxicity against human MRC5 cells after 96 hrs by MTT assay; assay type: cell-based; conditions: MRC5, 96 h; outline: as §1
[1] = Cytotoxicity against human CRL7065 cells after 96 hrs by MTT assay; assay type: cell-based; conditions: CRL-7065, 96 h; outline: as §1
SK-MEL-28 = test: Cytotoxicity against human SK-MEL-28 cells after 96 hrs by MTT assay; assay type: functional, cell-based; conditions: SK-MEL-28, 96 h; outline: as §1
[2] = Cytotoxicity against human SKMES1 cells after 96 hrs by MTT assay; assay type: functional, cell-based; conditions: SK-MES-1, 96 h; outline: as §1
DU-145 = test: Cytotoxicity against human DU145 cells after 96 hrs by MTT assay; assay type: functional, cell-based; conditions: DU-145, 96 h; outline: as §1
HepG2 = test: Cytotoxicity against human HepG2 cells after 96 hrs by MTT assay; assay type: functional, cell-based; conditions: HepG2, 96 h; outline: as §1
MCF7 = test: Cytotoxicity against human MCF7 cells after 96 hrs by MTT assay; assay type: functional, cell-based; conditions: MCF7, 96 h; outline: as §1

## Cc1ccc(S(=O)(=O)/C(C#N)=C/c2c(-c3ccccc3)[nH]c3ccccc23)cc1
MT4
  EC50: 0.4 µM

## COc1cccc2c1C(=O)c1c(O)c3c(c(O)c1C2=O)C[C@@](O)(C(=O)CO)C[C@@H]3O[C@H]1C[C@H](N)[C@H](O)[C@H](C)O1 [DOXORUBICIN]
MT4
  EC50: 0.03 µM
CCRF-CEM
  EC50: 20 nM
WIL2-NS
  EC50: 40 nM
CCRF-SB
  EC50: 10 nM
MRC5
  EC50: 0.3 µM
[1]
  EC50: 0.9 µM
SK-MEL-28
  EC50: 0.7 µM
[2]
  EC50: 0.1 µM
DU-145
  EC50: 0.2 µM
HepG2
  EC50: 0.3 µM
MCF7
  EC50: 0.3 µM

## COCCOC(=O)/C(C#N)=C/c1c(-c2ccccc2)[nH]c2ccccc12
MT4
  EC50: 1.2 µM
CCRF-CEM
  EC50: 1600 nM
WIL2-NS
  EC50: 2200 nM
CCRF-SB
  EC50: 2200 nM
MRC5
  EC50: > 100 µM
[1]
  EC50: 76 µM
SK-MEL-28
  EC50: 9.3 µM
[2]
  EC50: 5 µM
DU-145
  EC50: 4.2 µM
HepG2
  EC50: 85 µM
MCF7
  EC50: 12 µM

## CC(=O)/C(=C\c1c(-c2ccccc2)[nH]c2ccccc12)S(=O)(=O)c1ccc(Cl)cc1
MT4
  EC50: > 100 µM

## COC(=O)/C(=C\c1c(-c2ccccc2)[nH]c2ccccc12)S(=O)(=O)c1ccccc1
MT4
  EC50: 1 µM

## CC(=O)/C(=C/c1c(-c2ccccc2)[nH]c2ccccc12)C(=O)c1ccccc1
MT4
  EC50: 2 µM
CCRF-CEM
  EC50: 8100 nM
WIL2-NS
  EC50: 12000 nM
CCRF-SB
  EC50: 11000 nM
MRC5
  EC50: > 100 µM
[1]
  EC50: > 100 µM
SK-MEL-28
  EC50: > 100 µM
[2]
  EC50: > 100 µM
DU-145
  EC50: > 100 µM
HepG2
  EC50: 79 µM
MCF7
  EC50: > 100 µM

## Cn1cc(/C=C(\C#N)S(=O)(=O)c2ccccc2)c2ccccc21
MT4
  EC50: > 100 µM

## N#CC(C#N)=Cc1c[nH]c2ccccc12
MT4
  EC50: 36 µM

## CCOC(=O)/C(=C/c1c(-c2ccccc2)[nH]c2ccccc12)C(=O)c1ccc(Cl)cc1
MT4
  EC50: 9 µM

## CC(C)(C)C(=O)/C(C#N)=C/c1c(-c2ccccc2)[nH]c2ccccc12
MT4
  EC50: 0.5 µM

## CCOC(=O)/C(=C/c1c(-c2ccccc2)[nH]c2ccccc12)C(=O)c1ccccc1
MT4
  EC50: 7 µM
CCRF-CEM
  EC50: 8000 nM
WIL2-NS
  EC50: 12000 nM
CCRF-SB
  EC50: 9600 nM
MRC5
  EC50: > 100 µM
[1]
  EC50: > 100 µM
SK-MEL-28
  EC50: > 100 µM
[2]
  EC50: > 100 µM
DU-145
  EC50: 68 µM
HepG2
  EC50: 31 µM
MCF7
  EC50: 43 µM

## N#C/C(=C\c1c[nH]c2ccccc12)S(=O)(=O)c1ccccc1
MT4
  EC50: > 100 µM

## CCOC(=O)/C(C#N)=C/c1c(-c2ccccc2)[nH]c2ccccc12
MT4
  EC50: 1.7 µM

## O=C(/C(=C\c1c(-c2ccccc2)[nH]c2ccccc12)C(=O)C(F)(F)F)c1ccco1
MT4
  EC50: 0.8 µM
CCRF-CEM
  EC50: 1900 nM
WIL2-NS
  EC50: 2300 nM
CCRF-SB
  EC50: 1800 nM
MRC5
  EC50: 12 µM
[1]
  EC50: 8.1 µM
SK-MEL-28
  EC50: 33 µM
[2]
  EC50: 27 µM
DU-145
  EC50: 9.2 µM
HepG2
  EC50: 16 µM
MCF7
  EC50: 10 µM

## Cc1[nH]c2ccccc2c1/C=C(\C#N)S(C)(=O)=O
MT4
  EC50: > 100 µM

## Cn1cc(/C=C(\C#N)S(C)(=O)=O)c2ccccc21
MT4
  EC50: > 100 µM

## CCOC(=O)/C(=C/c1c(-c2ccccc2)[nH]c2ccccc12)C(=O)c1ccc([N+](=O)[O-])cc1
MT4
  EC50: 1.5 µM
CCRF-CEM
  EC50: 1800 nM
WIL2-NS
  EC50: 2400 nM
CCRF-SB
  EC50: 2200 nM
MRC5
  EC50: > 100 µM
[1]
  EC50: > 100 µM
SK-MEL-28
  EC50: > 100 µM
[2]
  EC50: 19 µM
DU-145
  EC50: 11 µM
HepG2
  EC50: 28 µM
MCF7
  EC50: 40 µM

## COC(=O)/C(=C\c1c[nH]c2ccccc12)S(=O)(=O)c1ccccc1
MT4
  EC50: > 100 µM

## N#C/C(=C\c1c(-c2ccccc2)[nH]c2ccccc12)C(=O)c1ccc(Cl)cc1
MT4
  EC50: 0.4 µM
CCRF-CEM
  EC50: 1100 nM
WIL2-NS
  EC50: 4500 nM
CCRF-SB
  EC50: 600 nM
MRC5
  EC50: 14 µM
[1]
  EC50: 7.4 µM
SK-MEL-28
  EC50: 15 µM
[2]
  EC50: 19 µM
DU-145
  EC50: 11 µM
HepG2
  EC50: 37 µM
MCF7
  EC50: 28 µM

## Cc1[nH]c2ccccc2c1/C=C(\C#N)S(=O)(=O)c1ccccc1
MT4
  EC50: > 100 µM

## CC(=O)C(=Cc1c(-c2ccccc2)[nH]c2ccccc12)C(C)=O
MT4
  EC50: 1.5 µM

## CC(C)OP(=O)(OC(C)C)/C(C#N)=C/c1c(-c2ccccc2)[nH]c2ccccc12
MT4
  EC50: 11 µM

## CCOC(=O)/C(=C/c1c[nH]c2ccccc12)C(=O)c1ccc([N+](=O)[O-])cc1
MT4
  EC50: 100 µM

## CCOC(=O)/C(=C\c1c(-c2ccccc2)[nH]c2ccccc12)C(C)=O
MT4
  EC50: 0.6 µM
CCRF-CEM
  EC50: 1400 nM
WIL2-NS
  EC50: 2700 nM
CCRF-SB
  EC50: 1600 nM
MRC5
  EC50: 31 µM
[1]
  EC50: 83 µM
SK-MEL-28
  EC50: 30 µM
[2]
  EC50: 23 µM
DU-145
  EC50: 11 µM
HepG2
  EC50: 19 µM
MCF7
  EC50: 32 µM

## N#C/C(=C\c1c(-c2ccccc2)[nH]c2ccccc12)C(=O)N1CCCCC1
MT4
  EC50: 9.6 µM

## N#C/C(=C\c1c(-c2ccccc2)[nH]c2ccccc12)C(N)=O
MT4
  EC50: 6 µM

## O=C(C(=Cc1c(-c2ccccc2)[nH]c2ccccc12)C(=O)c1ccccc1)c1ccccc1
MT4
  EC50: 8.9 µM
CCRF-CEM
  EC50: 12000 nM
WIL2-NS
  EC50: 72000 nM
CCRF-SB
  EC50: 12000 nM
MRC5
  EC50: > 100 µM
[1]
  EC50: > 100 µM
SK-MEL-28
  EC50: > 100 µM
[2]
  EC50: > 100 µM
DU-145
  EC50: > 100 µM
HepG2
  EC50: > 100 µM
MCF7
  EC50: > 100 µM

## N#C/C(=C\c1c(-c2ccccc2)[nH]c2ccccc12)C(=O)Nc1ccc(Cl)cc1
MT4
  EC50: 1.7 µM

## CS(=O)(=O)/C(C#N)=C/c1c[nH]c2ccccc12
MT4
  EC50: > 100 µM

## Cc1[nH]c2ccccc2c1C=C(C#N)C#N
MT4
  EC50: 56 µM

## CCOC(=O)/C(=C/c1c[nH]c2ccccc12)C(=O)c1ccccc1
MT4
  EC50: > 100 µM

## CCOP(=O)(OCC)/C(C#N)=C/c1c[nH]c2ccccc12
MT4
  EC50: 80 µM
